Assay results from ChEMBL document CHEMBL4346670, “Discovery of Novel Janus Kinase (JAK) and Histone Deacetylase (HDAC) Dual Inhibitors for the Treatment of Hematological Malignancies” (J Med Chem, 2019).

Columns and labels:
K562 = test: Antiproliferative activity against human K562 cells assessed as reduction in cell viability after 48 hrs by MTT assay; assay type: functional, cell-based; conditions: K562, 48 h
HEL = test: Antiproliferative activity against HEL cells harboring JAK2 V617F mutant assessed as reduction in cell viability after 48 hrs by MTT assay; assay type: functional, cell-based; conditions: Homo sapiens
[1] = target: Tyrosine-protein kinase JAK2 (Homo sapiens, UniProt O60674); test: Inhibition of recombinant human JAK2 using Ulight-CAGAGAIETDKEYYTVKD as substrate measured after 60 mins by LANCE assay
Histone deacetylase = test: Inhibition of HDAC in human HeLa nuclear extract using Boc-Lys(acetyl)-AMC as substrate preincubated for 5 mins followed by substrate addition and measured after 30 mins by fluorescence assay; assay type: cell-based
MOLT-4 = test: Antiproliferative activity against human MOLT4 cells assessed as reduction in cell viability after 48 hrs by MTT assay; assay type: functional, cell-based; conditions: MOLT-4, 48 h
Procedure, shortened: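 Cells kept in RPMI1640 with 10% FBS at 37 °C, 5% CO2. Seeded and grown for 12 h, then exposed to a range of compound concentrations for 48 h. 0.5% MTT added for 4 h, formazan dissolved in DMSO, absorbance read at 570 nm.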

Jurkat = test: Antiproliferative activity against human Jurkat cells assessed as reduction in cell viability after 48 hrs by MTT assay; assay type: functional, cell-based
[2] = target: Tyrosine-protein kinase JAK1 (Homo sapiens, UniProt P23458); test: Inhibition of recombinant human JAK1 using Ulight-CAGAGAIETDKEYYTVKD as substrate measured after 60 mins by LANCE assay
Procedure, shortened: (§1)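 Human recombinant JAK enzyme assays run by a contract lab. IC50 was taken from a non-linear curve fit, with all parameters allowed to float. Assays were run in replicate (n>2) and reported as mean ± SD.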

[3] = target: T1, Tyrosine-protein kinase JAK3 (Homo sapiens, UniProt P52333); test: Inhibition of recombinant human JAK3 using Ulight-CAGAGAIETDKEYYTVKD as substrate measured after 60 mins by LANCE assay
T1 sequence (P52333 whole entry): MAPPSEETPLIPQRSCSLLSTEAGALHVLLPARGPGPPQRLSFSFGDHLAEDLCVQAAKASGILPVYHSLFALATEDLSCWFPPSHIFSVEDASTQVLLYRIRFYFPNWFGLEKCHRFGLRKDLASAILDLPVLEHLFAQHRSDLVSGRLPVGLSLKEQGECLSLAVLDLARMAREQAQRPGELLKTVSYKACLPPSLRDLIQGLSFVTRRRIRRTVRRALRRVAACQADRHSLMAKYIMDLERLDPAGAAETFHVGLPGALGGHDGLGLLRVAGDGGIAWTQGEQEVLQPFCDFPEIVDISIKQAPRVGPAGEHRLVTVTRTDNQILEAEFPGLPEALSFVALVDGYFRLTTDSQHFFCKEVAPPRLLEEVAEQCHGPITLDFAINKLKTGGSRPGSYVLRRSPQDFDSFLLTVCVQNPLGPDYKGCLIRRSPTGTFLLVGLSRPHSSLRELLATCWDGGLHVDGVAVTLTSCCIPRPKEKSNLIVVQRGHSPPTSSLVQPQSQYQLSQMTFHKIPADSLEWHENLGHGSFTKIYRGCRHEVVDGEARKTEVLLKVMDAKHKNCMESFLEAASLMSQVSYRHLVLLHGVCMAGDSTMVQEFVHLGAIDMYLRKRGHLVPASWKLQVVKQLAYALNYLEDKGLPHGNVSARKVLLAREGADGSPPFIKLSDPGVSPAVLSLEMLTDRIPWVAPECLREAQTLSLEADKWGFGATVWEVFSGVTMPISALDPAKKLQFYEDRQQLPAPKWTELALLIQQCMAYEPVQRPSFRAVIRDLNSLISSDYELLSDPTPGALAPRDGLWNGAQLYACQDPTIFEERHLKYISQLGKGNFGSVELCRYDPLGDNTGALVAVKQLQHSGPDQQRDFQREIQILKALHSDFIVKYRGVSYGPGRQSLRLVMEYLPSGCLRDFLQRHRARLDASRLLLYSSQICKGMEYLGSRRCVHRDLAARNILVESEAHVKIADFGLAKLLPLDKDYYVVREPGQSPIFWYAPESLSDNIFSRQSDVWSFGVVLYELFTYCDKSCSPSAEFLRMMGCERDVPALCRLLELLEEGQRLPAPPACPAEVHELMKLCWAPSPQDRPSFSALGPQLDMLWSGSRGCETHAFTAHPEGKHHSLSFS

[4] = target: Non-receptor tyrosine-protein kinase TYK2 (Homo sapiens, UniProt P29597); test: Inhibition of recombinant human TYK2 using Ulight-CAGAGAIETDKEYYTVKD as substrate measured after 60 mins by LANCE assay; procedure, shortened: as §1
Histone deacetylase 2 = Histone deacetylase 2 (Homo sapiens, UniProt Q92769); test: Inhibition of HDAC2 (unknown origin) using Boc-Lys(acetyl)-AMC as substrate preincubated for 5 mins followed by substrate addition and measured after 30 mins by fluorescence assay
[5] = target: T2, Protein deacetylase HDAC6 (Homo sapiens, UniProt Q9UBN7); test: Inhibition of HDAC6 (unknown origin) using Boc-Lys(acetyl)-AMC as substrate preincubated for 5 mins followed by substrate addition and measured after 30 mins by fluorescence assay
T2 sequence (Q9UBN7 whole entry): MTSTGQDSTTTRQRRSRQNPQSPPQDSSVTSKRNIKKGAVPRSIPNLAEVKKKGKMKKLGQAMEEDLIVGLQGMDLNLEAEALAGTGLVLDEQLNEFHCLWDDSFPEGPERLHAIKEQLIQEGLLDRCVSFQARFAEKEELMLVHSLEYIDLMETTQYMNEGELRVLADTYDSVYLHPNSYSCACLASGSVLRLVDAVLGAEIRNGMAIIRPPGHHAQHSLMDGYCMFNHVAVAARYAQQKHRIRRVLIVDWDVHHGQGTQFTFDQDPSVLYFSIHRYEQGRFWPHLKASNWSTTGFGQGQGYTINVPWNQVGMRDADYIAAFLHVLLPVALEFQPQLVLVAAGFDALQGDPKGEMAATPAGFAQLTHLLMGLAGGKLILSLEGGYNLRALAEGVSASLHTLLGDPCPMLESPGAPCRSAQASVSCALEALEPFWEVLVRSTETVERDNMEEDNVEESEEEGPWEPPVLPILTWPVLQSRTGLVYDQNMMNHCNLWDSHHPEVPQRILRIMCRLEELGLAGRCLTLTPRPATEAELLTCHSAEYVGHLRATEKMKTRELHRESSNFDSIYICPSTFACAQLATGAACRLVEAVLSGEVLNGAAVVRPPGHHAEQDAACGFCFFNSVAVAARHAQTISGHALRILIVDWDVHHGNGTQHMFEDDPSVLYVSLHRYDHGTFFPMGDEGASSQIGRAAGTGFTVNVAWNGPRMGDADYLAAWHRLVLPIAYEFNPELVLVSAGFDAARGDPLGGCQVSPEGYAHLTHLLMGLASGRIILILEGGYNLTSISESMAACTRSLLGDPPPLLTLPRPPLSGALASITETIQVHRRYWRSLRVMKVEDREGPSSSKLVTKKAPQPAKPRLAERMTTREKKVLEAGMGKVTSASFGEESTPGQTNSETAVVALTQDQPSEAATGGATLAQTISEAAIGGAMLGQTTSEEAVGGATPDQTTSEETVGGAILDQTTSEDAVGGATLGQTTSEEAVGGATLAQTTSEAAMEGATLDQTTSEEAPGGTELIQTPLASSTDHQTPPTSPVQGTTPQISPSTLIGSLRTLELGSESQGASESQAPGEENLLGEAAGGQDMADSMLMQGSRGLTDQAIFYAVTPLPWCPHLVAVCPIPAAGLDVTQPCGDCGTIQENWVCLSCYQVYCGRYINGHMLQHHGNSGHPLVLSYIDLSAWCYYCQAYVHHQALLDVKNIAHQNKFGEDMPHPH

Histone deacetylase 8 = target: T3, Histone deacetylase 8 (Homo sapiens, UniProt Q9BY41); test: Inhibition of HDAC8 (unknown origin) using Boc-Lys(trifluoroacetyl)-AMC as substrate preincubated for 5 mins followed by substrate addition and measured after 30 mins by fluorescence assay
T3 sequence (Q9BY41 whole entry): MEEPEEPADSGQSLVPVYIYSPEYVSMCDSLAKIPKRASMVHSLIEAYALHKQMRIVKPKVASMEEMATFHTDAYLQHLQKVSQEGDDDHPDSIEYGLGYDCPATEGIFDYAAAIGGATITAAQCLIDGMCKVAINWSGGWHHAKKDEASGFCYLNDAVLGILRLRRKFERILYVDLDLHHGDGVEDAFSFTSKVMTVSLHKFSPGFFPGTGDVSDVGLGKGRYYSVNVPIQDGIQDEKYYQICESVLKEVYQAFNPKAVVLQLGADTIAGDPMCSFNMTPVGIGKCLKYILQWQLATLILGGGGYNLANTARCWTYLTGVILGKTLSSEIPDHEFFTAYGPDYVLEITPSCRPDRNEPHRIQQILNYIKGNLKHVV

Chain of Histone deacetylase 2 (Q92769 whole entry): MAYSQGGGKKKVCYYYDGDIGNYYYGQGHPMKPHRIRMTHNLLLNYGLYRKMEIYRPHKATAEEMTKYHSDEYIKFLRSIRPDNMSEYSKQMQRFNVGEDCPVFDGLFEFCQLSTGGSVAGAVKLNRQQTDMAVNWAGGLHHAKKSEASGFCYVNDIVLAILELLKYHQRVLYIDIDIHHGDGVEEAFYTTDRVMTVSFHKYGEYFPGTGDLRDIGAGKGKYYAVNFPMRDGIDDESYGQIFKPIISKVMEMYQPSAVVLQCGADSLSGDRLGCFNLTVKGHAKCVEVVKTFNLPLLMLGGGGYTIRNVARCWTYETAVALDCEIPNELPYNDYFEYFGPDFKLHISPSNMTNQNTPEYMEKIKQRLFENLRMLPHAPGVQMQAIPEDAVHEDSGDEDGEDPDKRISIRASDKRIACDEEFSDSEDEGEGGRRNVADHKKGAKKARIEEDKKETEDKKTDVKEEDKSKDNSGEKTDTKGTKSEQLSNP
Chain of Tyrosine-protein kinase JAK2 (O60674 whole entry): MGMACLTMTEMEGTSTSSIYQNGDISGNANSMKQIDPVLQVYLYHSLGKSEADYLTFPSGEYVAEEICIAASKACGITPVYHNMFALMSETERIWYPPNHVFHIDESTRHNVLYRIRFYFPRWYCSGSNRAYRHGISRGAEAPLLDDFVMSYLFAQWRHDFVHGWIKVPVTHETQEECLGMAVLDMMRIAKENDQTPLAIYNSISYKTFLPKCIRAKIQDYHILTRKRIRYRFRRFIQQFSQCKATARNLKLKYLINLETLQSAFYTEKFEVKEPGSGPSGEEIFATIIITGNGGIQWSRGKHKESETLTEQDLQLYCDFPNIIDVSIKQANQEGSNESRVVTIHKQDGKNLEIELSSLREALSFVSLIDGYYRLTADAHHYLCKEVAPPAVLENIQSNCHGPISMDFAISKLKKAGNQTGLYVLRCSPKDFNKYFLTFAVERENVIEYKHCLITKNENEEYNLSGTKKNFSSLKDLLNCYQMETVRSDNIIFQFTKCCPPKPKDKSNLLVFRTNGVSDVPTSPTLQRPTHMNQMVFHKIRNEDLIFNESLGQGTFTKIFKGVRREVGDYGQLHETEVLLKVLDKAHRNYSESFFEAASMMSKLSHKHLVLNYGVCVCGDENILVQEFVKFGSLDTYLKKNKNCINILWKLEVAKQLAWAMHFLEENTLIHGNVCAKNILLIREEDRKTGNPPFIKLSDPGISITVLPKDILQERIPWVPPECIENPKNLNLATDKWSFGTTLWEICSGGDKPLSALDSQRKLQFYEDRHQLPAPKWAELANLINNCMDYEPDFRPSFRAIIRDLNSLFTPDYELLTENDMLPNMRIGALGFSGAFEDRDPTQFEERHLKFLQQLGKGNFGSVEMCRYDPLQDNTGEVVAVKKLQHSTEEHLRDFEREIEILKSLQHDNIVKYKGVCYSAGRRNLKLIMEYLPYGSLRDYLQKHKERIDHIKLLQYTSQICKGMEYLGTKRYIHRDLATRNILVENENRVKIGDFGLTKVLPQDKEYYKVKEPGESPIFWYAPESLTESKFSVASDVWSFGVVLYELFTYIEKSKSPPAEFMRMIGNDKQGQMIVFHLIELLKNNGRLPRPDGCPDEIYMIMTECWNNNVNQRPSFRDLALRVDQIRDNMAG
Chain of Non-receptor tyrosine-protein kinase TYK2 (P29597 whole entry): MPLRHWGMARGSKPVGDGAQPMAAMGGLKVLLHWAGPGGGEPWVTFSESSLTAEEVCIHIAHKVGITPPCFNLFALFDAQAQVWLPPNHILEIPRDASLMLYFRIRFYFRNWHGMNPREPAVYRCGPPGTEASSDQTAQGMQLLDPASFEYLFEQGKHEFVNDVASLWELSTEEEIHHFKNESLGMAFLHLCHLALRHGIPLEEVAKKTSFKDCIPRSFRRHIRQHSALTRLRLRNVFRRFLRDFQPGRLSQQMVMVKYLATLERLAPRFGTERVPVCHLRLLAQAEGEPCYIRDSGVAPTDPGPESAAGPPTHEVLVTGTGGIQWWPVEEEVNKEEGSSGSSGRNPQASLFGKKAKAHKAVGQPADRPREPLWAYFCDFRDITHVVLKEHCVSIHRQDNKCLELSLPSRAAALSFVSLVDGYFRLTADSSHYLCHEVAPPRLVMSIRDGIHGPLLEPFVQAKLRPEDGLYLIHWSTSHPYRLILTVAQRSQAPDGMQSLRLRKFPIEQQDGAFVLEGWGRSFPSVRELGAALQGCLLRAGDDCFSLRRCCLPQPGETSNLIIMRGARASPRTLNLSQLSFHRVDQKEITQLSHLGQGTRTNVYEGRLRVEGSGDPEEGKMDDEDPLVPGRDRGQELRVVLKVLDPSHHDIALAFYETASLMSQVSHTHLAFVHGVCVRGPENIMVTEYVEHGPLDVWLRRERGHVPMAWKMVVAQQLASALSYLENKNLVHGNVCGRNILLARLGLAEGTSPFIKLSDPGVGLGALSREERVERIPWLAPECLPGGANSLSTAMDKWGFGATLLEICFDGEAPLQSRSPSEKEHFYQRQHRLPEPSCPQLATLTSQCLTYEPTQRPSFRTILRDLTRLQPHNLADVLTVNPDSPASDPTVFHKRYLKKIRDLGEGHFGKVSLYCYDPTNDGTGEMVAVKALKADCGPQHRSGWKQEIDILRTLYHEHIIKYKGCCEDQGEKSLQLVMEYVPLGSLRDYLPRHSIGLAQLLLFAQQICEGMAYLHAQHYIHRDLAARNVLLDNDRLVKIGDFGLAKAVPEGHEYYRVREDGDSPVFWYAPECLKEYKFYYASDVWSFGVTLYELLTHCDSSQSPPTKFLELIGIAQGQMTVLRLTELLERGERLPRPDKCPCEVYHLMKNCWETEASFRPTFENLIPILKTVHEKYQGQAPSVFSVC
Chain of Tyrosine-protein kinase JAK1 (P23458 whole entry): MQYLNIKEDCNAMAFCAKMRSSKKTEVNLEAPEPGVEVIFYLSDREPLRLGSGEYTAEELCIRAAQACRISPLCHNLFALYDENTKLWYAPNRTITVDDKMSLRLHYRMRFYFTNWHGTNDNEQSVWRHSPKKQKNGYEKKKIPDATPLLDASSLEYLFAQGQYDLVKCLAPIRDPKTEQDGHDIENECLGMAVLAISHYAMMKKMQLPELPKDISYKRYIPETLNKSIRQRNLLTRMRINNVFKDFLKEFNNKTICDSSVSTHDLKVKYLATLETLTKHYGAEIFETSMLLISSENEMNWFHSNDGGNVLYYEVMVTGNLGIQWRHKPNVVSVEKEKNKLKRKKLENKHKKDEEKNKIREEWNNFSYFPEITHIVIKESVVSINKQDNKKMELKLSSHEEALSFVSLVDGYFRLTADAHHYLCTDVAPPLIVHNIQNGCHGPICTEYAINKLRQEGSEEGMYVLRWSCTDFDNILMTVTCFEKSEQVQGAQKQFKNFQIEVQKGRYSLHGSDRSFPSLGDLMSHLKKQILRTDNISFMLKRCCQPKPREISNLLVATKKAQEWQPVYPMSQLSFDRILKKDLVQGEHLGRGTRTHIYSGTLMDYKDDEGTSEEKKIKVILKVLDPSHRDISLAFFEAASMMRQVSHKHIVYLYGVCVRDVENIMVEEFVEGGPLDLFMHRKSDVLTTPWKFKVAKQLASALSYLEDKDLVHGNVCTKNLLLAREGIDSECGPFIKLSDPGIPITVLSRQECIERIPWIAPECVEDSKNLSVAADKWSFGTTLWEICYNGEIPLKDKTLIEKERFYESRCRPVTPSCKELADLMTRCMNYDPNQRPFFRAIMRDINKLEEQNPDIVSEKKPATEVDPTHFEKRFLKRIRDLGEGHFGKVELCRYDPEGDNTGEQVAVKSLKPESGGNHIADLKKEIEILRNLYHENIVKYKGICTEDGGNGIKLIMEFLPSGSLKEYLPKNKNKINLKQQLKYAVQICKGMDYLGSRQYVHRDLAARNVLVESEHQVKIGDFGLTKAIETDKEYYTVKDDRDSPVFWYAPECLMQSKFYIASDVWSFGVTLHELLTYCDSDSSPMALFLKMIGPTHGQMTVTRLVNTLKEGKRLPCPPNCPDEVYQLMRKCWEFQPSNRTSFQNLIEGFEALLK

Structure (SMILES) | IC50 (K562) [nM] | IC50 (HEL) [nM] | IC50 [1] [nM] | IC50 (Histone deacetylase) [nM] | IC50 (MOLT-4) [nM] | IC50 (Jurkat) [nM] | IC50 [2] [nM] | IC50 [3] [nM] | IC50 [4] [nM] | IC50 (Histone deacetylase 2) [nM] | IC50 [5] [nM] | IC50 (Histone deacetylase 8) [nM]
O=C(CCCCCCn1cc(Nc2ncc(Cl)c(Nc3ccccc3)n2)cn1)NO | 420 | 180 | 12 | 19 | 160 | 90 |  |  |  |  |  | 
O=C(CCCCCCn1cc(Nc2ncc(Cl)c(N3CCCCC3)n2)cn1)NO |  |  | 50 | 40 |  |  | 30 | 3.7 | 60 |  |  | 
O=C(CCCCCCn1cc(Nc2ncc(Cl)c(N3CCOCC3)n2)cn1)NO | 910 | 470 | 20 | 37 | 320 | 170 |  |  |  |  |  | 
O=C(CCCCCn1cc(Nc2ncc(Cl)c(Nc3ccc(F)cc3)n2)cn1)NO | 420 | 150 | 5 | 26 | 120 | 60 |  |  |  |  |  | 
CNc1nc(Nc2cnn(CCCCCCC(=O)NO)c2)ncc1C(F)(F)F |  |  | 85 | 37 |  |  |  |  |  |  |  | 
O=C(CCCCCCCn1cc(Nc2ncc(Cl)c(Nc3ccc(F)cc3)n2)cn1)NO |  |  | 61 | 38 |  |  |  |  |  | 430 | 300 | 1700
O=C(CCCCCn1cc(Nc2ncc(Cl)c(Nc3cccc(Cl)c3)n2)cn1)NO | 580 | 80 | 7 | 4 | 80 | 50 |  |  |  |  |  | 
CCCNc1nc(Nc2cnn(CCCCCCC(=O)NO)c2)ncc1Cl |  |  | 30 | 26 |  |  |  |  |  |  |  | 
O=C(CCCCCn1cc(Nc2ncc(Cl)c(Nc3ccccc3Cl)n2)cn1)NO | 1810 | 430 | 18 | 18 | 630 | 310 |  |  |  |  |  | 
O=C(NO)c1ccc(Cn2cc(Nc3ncc(Cl)c(Nc4ccc(F)cc4)n3)cn2)cc1 |  |  | 21 | 62 |  |  |  |  |  | 730 | 13 | 120
O=C(CCCCCCn1cc(Nc2nccc(Nc3ccc(F)cc3)n2)cn1)NO |  |  | > 100 | 18 |  |  |  |  |  |  |  | 
O=C(CCCCn1cc(Nc2ncc(Cl)c(Nc3ccc(F)cc3)n2)cn1)NO |  |  | 46 | 569 |  |  |  |  |  | 1400 | 310 | 5100
O=C(CCCCCCn1cc(Nc2ncc(Cl)c(Nc3ccccc3Cl)n2)cn1)NO | 860 | 340 | 46 | 10 | 510 | 250 |  |  |  |  |  | 
O=C(CCCCCCn1cc(Nc2ncc(C(F)(F)F)c(Nc3ccc(F)cc3)n2)cn1)NO | 480 | 420 | > 100 | 41 | 240 |  |  |  |  |  |  | 
CNc1nc(Nc2cnn(CCCCCC(=O)NO)c2)ncc1Cl |  |  | 36 | 104 |  |  |  |  |  |  |  | 
O=C(CCn1cc(Nc2ncc(Cl)c(Nc3ccc(F)cc3)n2)cn1)NO |  |  | 22 | > 10000 |  |  |  |  |  |  |  | 
O=C(CCCn1cc(Nc2ncc(Cl)c(Nc3ccc(F)cc3)n2)cn1)NO |  |  | 10 | > 10000 |  |  |  |  |  |  |  | 
O=C(/C=C/c1ccc(Cn2cc(Nc3ncc(Cl)c(Nc4ccc(F)cc4)n3)cn2)cc1)NO | 1030 | 600 | 43 | 144 | 330 | 150 |  |  |  | 1000 | 63 | 14100
